Screening results as filed in PubChem BioAssay.
Most compounds without a hit are left out; they make up all but 3% or so of the library.
GRIN3A LBD mod: modulates the human NR3A ligand-binding domain | NR3A LBD differential scanning fluorimetry, Tm shift; 0% = protein alone, 100% = glycine-bound protein | Tm shift relative to glycine control, % at 25 µM | 340,000 compounds, 2.5% hits | AID 1259313;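 active means melting temperature shift of at least 10% of the positive control shift, at one fixed dose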
NPR1 activator: GC-A (human) enzyme activation | HEK293 GC-A cells, cGMP TR-FRET, EC30 ANP; 0% at EC30 ANP, 100% saturating ANP | activation, % at 10 µM | AID 1671463 | P16066 | 370,000 compounds, 0.14% hits; in the data active means activation above about 40%
JMJD2C inh: inhibitors of human GASC-1 (JMJD2C) demethylase | Q9H3R0 | GST-JMJD2C(1-420) H3K9me3 demethylation, DELFIA europium | 330,000 compounds, 0.069% hits | inhibition, % at 2.35 µM;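 active means more than half of a compound's replicate wells show inhibition beyond 50%, single wells judged on their own value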;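 further: signal counts dimethyl H3K9 product captured on neutravidin plate; 0% = median of DMSO wells and 100% = 0.3 times that DMSO median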
NPR2 activator: GC-B (human) receptor activation | AID 1920062 | HEK293-GC-B cells, CNP EC30, cGMP TR-FRET; 0% at EC30 CNP, 100% saturating CNP | P20594 | activation, % at 10 µM | 370,000 compounds, 0.11% hits;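 active means activation at 10 µM reaching about 35% in either raw or pattern-adjusted values, limit read from the data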
Target sequence (P20594 whole entry, looked up): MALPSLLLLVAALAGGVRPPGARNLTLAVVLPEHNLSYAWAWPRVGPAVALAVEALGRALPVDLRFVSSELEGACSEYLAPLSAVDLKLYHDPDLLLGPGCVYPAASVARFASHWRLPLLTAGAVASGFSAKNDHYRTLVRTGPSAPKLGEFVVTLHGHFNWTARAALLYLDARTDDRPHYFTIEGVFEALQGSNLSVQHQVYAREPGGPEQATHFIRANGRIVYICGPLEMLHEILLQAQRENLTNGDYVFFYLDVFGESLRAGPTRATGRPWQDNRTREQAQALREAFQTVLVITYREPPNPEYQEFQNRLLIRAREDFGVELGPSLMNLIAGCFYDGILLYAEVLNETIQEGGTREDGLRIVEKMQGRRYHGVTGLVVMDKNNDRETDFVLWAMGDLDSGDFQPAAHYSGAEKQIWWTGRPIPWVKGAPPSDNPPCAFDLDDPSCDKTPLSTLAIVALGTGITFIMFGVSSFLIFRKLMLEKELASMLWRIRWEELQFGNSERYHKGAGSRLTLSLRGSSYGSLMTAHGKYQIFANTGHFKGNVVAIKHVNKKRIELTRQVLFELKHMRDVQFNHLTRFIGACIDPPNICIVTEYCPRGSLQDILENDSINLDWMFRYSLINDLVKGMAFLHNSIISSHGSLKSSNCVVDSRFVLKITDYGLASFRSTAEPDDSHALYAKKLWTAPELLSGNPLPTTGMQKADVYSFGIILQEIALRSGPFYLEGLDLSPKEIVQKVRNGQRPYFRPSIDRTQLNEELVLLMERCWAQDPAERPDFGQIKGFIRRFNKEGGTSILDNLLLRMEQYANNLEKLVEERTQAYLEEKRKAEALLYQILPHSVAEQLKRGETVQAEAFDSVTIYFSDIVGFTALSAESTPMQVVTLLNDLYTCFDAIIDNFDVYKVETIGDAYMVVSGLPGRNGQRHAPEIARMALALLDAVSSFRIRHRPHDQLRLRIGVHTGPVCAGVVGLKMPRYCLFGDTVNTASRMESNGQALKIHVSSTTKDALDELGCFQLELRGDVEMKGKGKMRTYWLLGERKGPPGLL
aDG glyco act: alpha-DG glycosylation activation | activation, % at 10 µM | 360,000 compounds, 0.22% hits | Pro5-aDG cells, alpha-DG glycosylation AlphaScreen (IIH6); 0% Pro5, 100% B10-LARGE cell signal;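 active means activation of at least 8% versus controls, or a plate z-score of at least 8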;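 further: Pro5 are CHO cells carrying HIG-tagged alpha-DG that lacks glycosylation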
Hep lipid drop: modulators of hepatic lipid droplet formation | AML12 mouse hepatocytes, oleate lipid droplets, BODIPY imaging | inhibition, % at 6.5 µM | 240,000 compounds, 0.4% hits | AID 1656;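 active means lipid droplet intensity inhibited by at least 50%, with more than 500 cells counted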
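Material – AML12 mouse liver cells · Also added – oleate loading, 100 µM · Compound dosing – 6.5 µM single-point dosing · Times – overnight treatment with compound plus oleate · Measured by – fluorescence imaging, 20x objective, two fields per well · Read-out – percent inhibition of filter-corrected integrated lipid droplet intensity per well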
Hep lipid conf: confirmation of inhibitors of hepatic lipid droplet formation | shares compounds with Hep lipid drop | AML12 mouse hepatocytes, BODIPY lipid droplet imaging; droplets induced with 100 µM oleic acid | inhibition, % at 5.2 µM | 870 compounds, 65% hits;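 active means inhibition of lipid droplet metric at least 50%, with more than 300 cells in each of four replicates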;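 further: plate controls were DMSO with oleic acid for no effect and 5 µM Triacsin-C for full effect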
AML12 tox img: AML12 hepatocyte cytotoxicity (counter-screen) | shares compounds with Hep lipid drop | AML12 mouse hepatocytes, DAPI nuclear morphology cytotoxicity imaging; stronger effect = higher value; cells fed 100 µM oleate overnight | z-score at 5 µM | 870 compounds, 3% hits | AID 463200; in the data active means z-score above about 6.3;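 further: compound exposure lasted overnight at 37 °C before fixation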
AML12 tox ATP: confirmation of cytotoxicity in AML12 mouse hepatocytes; 530 tested, under 10 active; cytotoxicity, % at 50 µM; AML12 mouse hepatocyte viability, ATP luminescence; cells loaded with 100 µM oleic acid; shares compounds with Hep lipid drop; AID 463219;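 active means cytotoxicity above 50% in each of four replicates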;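 further: compound exposure lasted overnight at 37 °C before the ATP read; 0% = DMSO-treated cells and 100% = wells with no cells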
* marks the source's active call; other numbers are inactive results; ? = inconclusive; . = no result shown.

SMILES	GRIN3A LBD mod	NPR1 activator	JMJD2C inh	NPR2 activator	aDG glyco act	Hep lipid drop	Hep lipid conf	AML12 tox img	AML12 tox ATP
Cc1cc(SCC(=O)c2ccc3c(c2)OCO3)nc2ccccc12	-1.0	-1.8	8.2	1.2	0.2	-10.4	.	.	.
Cc1ccc(/C=C/S(=O)(=O)Nc2ccc(C)cc2)cc1	-1.8	1.1	-17.4	2.5	-0.3	0.7	.	.	.
N#CC(C#N)=c1ccc2c(c1)N1C(c3ccccc3)=CC(c3ccccc3)C3CCCCC31N=2 (stereo unspecified)	-1.1	-14.6	0.0	-16.1	-0.5	65.0*	50.3	-1.08	.
COc1ccc(Cn2cc(CN3CC(N4CCCCC4)CS3(=O)=O)nn2)cc1 (stereo unspecified)	.	2.8	.	5.8	0.3	.	.	.	.
O=C(c1ccc(Cl)cc1)C1CCN(C(=O)NC2CCCCC2)CC1	-0.8	-4.8	-0.4	0.2	0.7	70.3*	85.2*	-0.188	10.2
Cc1ccc(O)c(NC(=O)C2=CC(c3cccs3)=NS(=O)(=O)N2C)c1	3.0	-3.9	2.6	3.8	0.1	?	.	.	.
CCNC(=S)N/N=C/c1cn(Cc2ccccc2F)c2ccccc12	-0.7	40.8*	-2.1	43.7*	4.8	-1.0	.	.	.
CCOc1ccc(CCNC(=O)c2c(C)nn(-c3ccccc3)c2Cl)cc1OCC	-2.1	-0.3	5.0	-4.7	-0.2	51.8*	71.6*	-0.468	8.5
COc1cc(CNC(=O)c2cccc(COc3ccc(Cl)cc3)c2)cc(OC)c1	-3.8	7.8	-4.6	5.7	0.2	56.9*	91.9*	-0.289	-3.1
Cc1nc2ccc(S(=O)(=O)NCC(=O)N(C)Cc3ccccc3Cl)cc2s1	.	-0.4	.	-8.6	.	.	.	.	.
O=C(CNc1ccccc1)N/N=C/c1cn(-c2ccccc2)nc1-c1ccccc1	-7.9	6.3	4.6	2.6	-0.2	58.4*	37.6	0.372	.
O=C(Cn1nc(-c2cccc(Cl)c2)ccc1=O)Nc1ccc(C(=O)NC2CC2)cc1	-3.2	-1.5	-4.9	-5.5	1.3	51.7*	87.3*	0.00572	12.9
COc1ccc(C(=O)NC2CCCc3c2cnn3-c2cccc(C)c2C)o1 (stereo unspecified)	-2.3	0.0	-1.7	-0.2	5.5	50.5*	88.4*	-0.189	7.0
CCCCOc1ccc(-c2ncc([N+](=O)[O-])cn2)cc1	-3.3	7.1	2.0	1.9	-0.1	51.1*	19.5	0.839	.
O=C(O)c1ccc(N/N=C/c2cn(Cc3ccc(F)cc3)c3ccccc23)cc1	-5.7	-5.7	1.4	-12.4	-0.1	29.1	.	.	.
COc1ccc(-c2csc(NC(=O)c3ccccc3F)n2)cc1	-18.7	0.1	-4.8	-2.3	0.0	1.8	.	.	.
Cc1ccc2[nH]c(C)c(CC(=O)NCc3ccccc3)c2c1	0.4	-4.2	-9.4	1.4	-0.2	71.8*	68.2*	0.266	8.3
O=C1CC(c2ccc3c(c2)OCO3)N=C2N(Cc3ccc4c(c3)OCO4)C/C(=C/c3ccccc3)N12 (stereo unspecified)	.	-10.8	.	-13.5	.	.	.	.	.
COc1ccc2c(c1)CCCN2C(=O)C1CCCN(S(=O)(=O)c2cccc3cccnc23)C1 (stereo unspecified)	.	-2.2	.	-7.3	.	.	.	.	.
Cc1cccc(NC(=O)c2nc[nH]c2C(=O)NCC(=O)OC(C)(C)C)c1	-3.1	2.5	-2.4	-2.9	0.1	52.4*	7.8	0.556	.
